Reference: ChEMBL document CHEMBL4819134, “Design, synthesis and biological evaluation of imidazopyridazine derivatives containing isoquinoline group as potent MNK1/2 inhibitors” (Bioorg Med Chem, 2021)

How the values were obtained:
[1] = target: T1, MAP kinase-interacting serine/threonine-protein kinase 1 (Homo sapiens, UniProt Q9BUB5); conditions: Sf21, dose 500.0 nM, time 50.0 min
Target sequence in this assay (Q9BUB5 whole entry, looked up): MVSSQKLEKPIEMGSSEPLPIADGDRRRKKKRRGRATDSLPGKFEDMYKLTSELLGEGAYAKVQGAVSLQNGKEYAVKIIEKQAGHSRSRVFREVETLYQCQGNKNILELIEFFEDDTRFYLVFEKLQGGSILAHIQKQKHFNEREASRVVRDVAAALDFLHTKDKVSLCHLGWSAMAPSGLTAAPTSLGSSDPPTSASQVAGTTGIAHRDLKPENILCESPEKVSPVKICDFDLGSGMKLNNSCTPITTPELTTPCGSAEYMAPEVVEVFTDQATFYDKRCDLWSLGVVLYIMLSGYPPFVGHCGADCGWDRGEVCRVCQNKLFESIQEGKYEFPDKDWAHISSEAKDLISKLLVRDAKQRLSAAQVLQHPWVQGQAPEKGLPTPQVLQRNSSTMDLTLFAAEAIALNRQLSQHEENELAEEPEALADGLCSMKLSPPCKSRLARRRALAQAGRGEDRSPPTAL

[2] = target: T2, MAP kinase-interacting serine/threonine-protein kinase 2 (Homo sapiens, UniProt Q9HBH9); conditions: Sf21, dose 500.0 nM, time 50.0 min
Target sequence in this assay (Q9HBH9 whole entry, looked up, the tested form may be a part): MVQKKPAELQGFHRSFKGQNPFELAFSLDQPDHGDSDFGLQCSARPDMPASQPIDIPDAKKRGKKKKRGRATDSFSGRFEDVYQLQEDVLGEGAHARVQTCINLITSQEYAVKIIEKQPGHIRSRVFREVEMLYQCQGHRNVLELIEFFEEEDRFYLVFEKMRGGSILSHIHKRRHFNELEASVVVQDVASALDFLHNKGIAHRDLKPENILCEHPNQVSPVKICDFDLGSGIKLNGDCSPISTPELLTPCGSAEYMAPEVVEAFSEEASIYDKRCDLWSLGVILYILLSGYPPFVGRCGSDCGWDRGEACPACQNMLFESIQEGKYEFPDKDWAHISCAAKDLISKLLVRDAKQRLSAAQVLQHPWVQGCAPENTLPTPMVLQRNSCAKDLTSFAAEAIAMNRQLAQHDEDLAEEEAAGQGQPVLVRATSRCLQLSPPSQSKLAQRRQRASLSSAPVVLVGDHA

[3] = target: T1, MAP kinase-interacting serine/threonine-protein kinase 1; assay: Inhibition of N-terminal GST-fused human full length recombinant MNK1 (1 to 424 residues) expressed in baculovirus-infected Sf21 cells using TATKSGSTTKNR as substrate preincubated with enzyme and substrate for 10 mins followed by ATP addition and measured after 40 mins by ADP-glo luminescence assay
Target sequence in this assay (Q9BUB5 whole entry): as the sequence (Q9BUB5 whole entry, looked up) above

[4] = target: T2, MAP kinase-interacting serine/threonine-protein kinase 2; assay: Inhibition of N-terminal GST-fused human full length recombinant MNK2 (1 to 465 residues) expressed in baculovirus-infected Sf21 cells using TATKSGSTTKNR as substrate preincubated with enzyme and substrate for 10 mins followed by ATP addition and measured after 40 mins by ADP-glo luminescence assay
Target sequence in this assay (Q9HBH9 whole entry, the tested form may be a part): as the sequence (Q9HBH9 whole entry, looked up, the tested form may be a part) above

TMD8 [5] = assay: Antiproliferative activity against human TMD8 cells assessed as reduction in cell viability incubated for 72 hrs by MTT assay; assay type: functional, cell-based; conditions: TMD8, 72 h
Method in brief: (§1)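 Lymphoma cells seeded and grown 12 h, then exposed to serial compound concentrations in medium with 1‰ DMSO, each in triplicate, for 72 h. DMSO-only control. Viability read by MTT and normalized to DMSO control. IC50 derived by Logit method, mean ± SD of three independent determinations.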

DOHH-2 = assay: Antiproliferative activity against human DOHH-2 cells assessed as reduction in cell viability incubated for 72 hrs by MTT assay; assay type: functional, cell-based; conditions: DOHH-2, 72 h
Method in brief: as §1

TMD8 [6] = assay: Induction of apoptosis in human TMD8 cells assessed as early apoptotic cells at 0.5 uM incubated for 24 hrs by AnnexinV-FITC/PE staining based flow cytometry (reference value: 4.35%); assay type: functional
Method in brief: (§2)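 TMD-8 cells seeded at 1 × 10^5 per 2 mL well and treated 24 h at 0.25, 0.5 or 1 μM, with DMSO control. Cells washed twice in cold PBS and resuspended in binding buffer. Stained with annexin V-FITC for 15 min, then PI for 5 min, both at 37 °C in the dark. Analysed by flow cytometry.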

TMD8 [7] = assay: Induction of apoptosis in human TMD8 cells assessed as viable cells at 0.5 uM incubated for 24 hrs by AnnexinV-FITC/PE staining based flow cytometry (reference value: 94.2%); assay type: functional; conditions: read-out: Activity
Method in brief: as §2

TMD8 [8] = assay: Induction of apoptosis in human TMD8 cells assessed as necrotic cells at 0.25 uM incubated for 24 hrs by AnnexinV-FITC/PE staining based flow cytometry (reference value: 0%); assay type: functional
Method in brief: as §2

TMD8 [9] = assay: Induction of apoptosis in human TMD8 cells assessed as late apoptotic cells at 0.25 uM incubated for 24 hrs by AnnexinV-FITC/PE staining based flow cytometry (reference value: 1.44%); assay type: functional
Method in brief: as §2

TMD8 [10] = assay: Induction of apoptosis in human TMD8 cells assessed as early apoptotic cells at 0.25 uM incubated for 24 hrs by AnnexinV-FITC/PE staining based flow cytometry (reference value: 4.35%); assay type: functional
Method in brief: as §2

[11] = target: Tyrosine-protein kinase BTK (Homo sapiens) (UniProt Q06187); assay: Inhibition of BTK (unknown origin) at 500 nM
Sequence of Tyrosine-protein kinase BTK (Homo sapiens) (Q06187 whole entry): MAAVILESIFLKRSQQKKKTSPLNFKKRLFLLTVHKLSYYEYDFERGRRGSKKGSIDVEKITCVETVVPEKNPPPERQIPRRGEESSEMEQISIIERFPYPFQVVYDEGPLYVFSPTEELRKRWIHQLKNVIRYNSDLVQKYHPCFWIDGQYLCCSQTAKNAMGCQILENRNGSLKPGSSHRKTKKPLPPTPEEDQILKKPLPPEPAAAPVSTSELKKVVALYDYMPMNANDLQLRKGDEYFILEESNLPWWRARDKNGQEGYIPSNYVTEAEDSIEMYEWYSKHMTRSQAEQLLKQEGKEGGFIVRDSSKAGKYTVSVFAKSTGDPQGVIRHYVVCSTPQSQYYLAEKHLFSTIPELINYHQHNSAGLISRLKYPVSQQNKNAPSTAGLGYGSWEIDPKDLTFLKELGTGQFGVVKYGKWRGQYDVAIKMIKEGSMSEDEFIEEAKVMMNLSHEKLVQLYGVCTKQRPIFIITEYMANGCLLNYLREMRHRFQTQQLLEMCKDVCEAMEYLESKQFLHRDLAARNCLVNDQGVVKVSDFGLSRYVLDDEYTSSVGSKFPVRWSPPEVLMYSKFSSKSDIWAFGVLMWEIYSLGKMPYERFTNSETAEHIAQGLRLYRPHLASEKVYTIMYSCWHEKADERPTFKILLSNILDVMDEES

[12] = target: Cyclin-dependent kinase 1 (Homo sapiens) (UniProt P06493); assay: Inhibition of CDK1 (unknown origin) at 500 nM
Sequence of Cyclin-dependent kinase 1 (Homo sapiens) (P06493 whole entry, looked up): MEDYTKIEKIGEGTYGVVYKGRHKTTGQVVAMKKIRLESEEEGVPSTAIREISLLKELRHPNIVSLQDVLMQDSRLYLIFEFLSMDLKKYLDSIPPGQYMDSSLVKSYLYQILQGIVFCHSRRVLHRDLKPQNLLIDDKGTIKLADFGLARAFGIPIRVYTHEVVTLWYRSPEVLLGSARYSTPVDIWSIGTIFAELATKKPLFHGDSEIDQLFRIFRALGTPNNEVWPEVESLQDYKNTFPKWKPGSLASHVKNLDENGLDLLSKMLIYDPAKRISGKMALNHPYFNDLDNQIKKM

[13] = target: T3, Interleukin-1 receptor-associated kinase 4 (Homo sapiens) (UniProt Q9NWZ3); assay: Inhibition of IRAK4 (unknown origin) at 500 nM
T3 sequence (whole entry): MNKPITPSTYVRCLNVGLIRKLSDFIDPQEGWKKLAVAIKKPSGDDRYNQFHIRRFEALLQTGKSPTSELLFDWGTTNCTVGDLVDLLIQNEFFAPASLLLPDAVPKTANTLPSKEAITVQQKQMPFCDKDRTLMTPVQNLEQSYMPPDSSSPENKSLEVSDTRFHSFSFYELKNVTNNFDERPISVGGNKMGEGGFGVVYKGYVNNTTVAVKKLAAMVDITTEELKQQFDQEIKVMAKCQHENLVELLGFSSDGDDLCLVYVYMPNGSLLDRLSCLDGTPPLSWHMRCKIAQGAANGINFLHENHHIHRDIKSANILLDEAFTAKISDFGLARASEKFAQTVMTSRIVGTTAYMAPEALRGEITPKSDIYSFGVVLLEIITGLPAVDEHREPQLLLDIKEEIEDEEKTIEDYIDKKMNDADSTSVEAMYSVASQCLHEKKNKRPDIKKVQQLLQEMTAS

[14] = target: AMP-activated protein kinase, AMPK (Homo sapiens) (UniProt P54646+O43741+P54619+Q9UGJ0+Q9Y478+Q13131+Q9UGI9); assay: Inhibition of AMPK (unknown origin) at 500 nM; assay type: protein-complex assay
[15] = target: Tyrosine-protein kinase JAK1 (Homo sapiens) (UniProt P23458); assay: Inhibition of JAK1 (unknown origin) at 500 nM
Sequence of Tyrosine-protein kinase JAK1 (Homo sapiens) (P23458 whole entry): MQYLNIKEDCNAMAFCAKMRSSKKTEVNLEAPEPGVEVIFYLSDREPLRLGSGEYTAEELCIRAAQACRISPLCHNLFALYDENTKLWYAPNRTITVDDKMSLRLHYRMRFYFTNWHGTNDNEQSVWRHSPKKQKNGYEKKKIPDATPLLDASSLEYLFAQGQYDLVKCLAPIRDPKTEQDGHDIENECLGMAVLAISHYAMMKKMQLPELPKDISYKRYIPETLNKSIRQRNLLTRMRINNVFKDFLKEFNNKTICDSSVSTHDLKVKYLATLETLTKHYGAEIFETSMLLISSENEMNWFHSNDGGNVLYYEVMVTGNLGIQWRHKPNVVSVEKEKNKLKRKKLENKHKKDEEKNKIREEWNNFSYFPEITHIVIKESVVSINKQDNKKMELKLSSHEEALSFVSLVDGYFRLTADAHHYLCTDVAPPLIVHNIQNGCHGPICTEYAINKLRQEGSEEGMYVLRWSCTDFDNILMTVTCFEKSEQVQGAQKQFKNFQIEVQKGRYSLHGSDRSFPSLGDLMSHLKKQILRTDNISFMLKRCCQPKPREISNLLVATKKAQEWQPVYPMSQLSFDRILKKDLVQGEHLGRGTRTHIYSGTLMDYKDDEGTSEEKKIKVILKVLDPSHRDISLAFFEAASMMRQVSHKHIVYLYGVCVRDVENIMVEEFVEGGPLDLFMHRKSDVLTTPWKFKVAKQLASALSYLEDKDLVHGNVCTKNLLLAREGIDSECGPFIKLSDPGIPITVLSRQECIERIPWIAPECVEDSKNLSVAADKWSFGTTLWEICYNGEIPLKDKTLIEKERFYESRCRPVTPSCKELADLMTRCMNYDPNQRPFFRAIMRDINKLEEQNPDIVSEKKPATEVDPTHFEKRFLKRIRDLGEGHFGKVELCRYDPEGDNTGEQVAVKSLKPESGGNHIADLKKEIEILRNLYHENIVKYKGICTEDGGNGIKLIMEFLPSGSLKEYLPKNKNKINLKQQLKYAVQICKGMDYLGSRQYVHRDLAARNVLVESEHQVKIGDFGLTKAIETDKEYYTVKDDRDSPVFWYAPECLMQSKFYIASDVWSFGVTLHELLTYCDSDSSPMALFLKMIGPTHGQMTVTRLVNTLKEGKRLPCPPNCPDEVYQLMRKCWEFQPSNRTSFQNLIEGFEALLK

[16] = target: Macrophage colony-stimulating factor 1 receptor (Homo sapiens) (UniProt P07333); assay: Inhibition of CSF1R (unknown origin) at 500 nM
Sequence of Macrophage colony-stimulating factor 1 receptor (Homo sapiens) (P07333 whole entry): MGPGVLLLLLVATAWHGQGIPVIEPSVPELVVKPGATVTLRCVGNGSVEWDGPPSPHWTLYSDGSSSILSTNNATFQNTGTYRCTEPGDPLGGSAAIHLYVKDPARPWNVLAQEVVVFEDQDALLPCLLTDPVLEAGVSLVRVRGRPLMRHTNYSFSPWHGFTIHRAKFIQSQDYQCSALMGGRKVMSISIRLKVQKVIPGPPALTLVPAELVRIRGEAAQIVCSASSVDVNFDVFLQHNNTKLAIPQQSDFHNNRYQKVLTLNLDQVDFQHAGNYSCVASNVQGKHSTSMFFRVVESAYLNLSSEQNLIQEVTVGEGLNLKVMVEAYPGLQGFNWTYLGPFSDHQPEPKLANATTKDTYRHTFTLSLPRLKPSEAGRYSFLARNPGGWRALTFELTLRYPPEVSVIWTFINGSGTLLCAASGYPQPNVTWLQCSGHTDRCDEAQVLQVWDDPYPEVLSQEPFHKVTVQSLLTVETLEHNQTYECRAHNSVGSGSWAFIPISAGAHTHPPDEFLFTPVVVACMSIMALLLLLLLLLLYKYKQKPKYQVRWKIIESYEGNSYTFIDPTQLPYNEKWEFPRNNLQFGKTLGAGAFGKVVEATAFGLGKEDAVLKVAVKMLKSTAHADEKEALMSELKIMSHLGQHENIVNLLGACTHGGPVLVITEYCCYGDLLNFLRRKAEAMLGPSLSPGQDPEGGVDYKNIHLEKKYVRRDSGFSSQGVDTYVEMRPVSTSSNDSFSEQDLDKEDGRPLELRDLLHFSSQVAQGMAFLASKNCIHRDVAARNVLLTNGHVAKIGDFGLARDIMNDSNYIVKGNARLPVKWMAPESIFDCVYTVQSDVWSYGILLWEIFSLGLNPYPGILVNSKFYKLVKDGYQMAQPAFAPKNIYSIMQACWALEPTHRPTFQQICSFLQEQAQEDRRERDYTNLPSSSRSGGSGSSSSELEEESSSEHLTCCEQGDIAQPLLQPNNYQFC

TMD8 [17] = assay: Induction of apoptosis in human TMD8 cells assessed as viable cells at 0.25 uM incubated for 24 hrs by AnnexinV-FITC/PE staining based flow cytometry (reference value: 94.2%); assay type: functional; conditions: read-out: Activity
Method in brief: as §2

TMD8 [18] = assay: Induction of apoptosis in human TMD8 cells assessed as late apoptotic cells at 0.5 uM incubated for 24 hrs by AnnexinV-FITC/PE staining based flow cytometry (reference value: 1.44%); assay type: functional
Method in brief: as §2

TMD8 [19] = assay: Induction of apoptosis in human TMD8 cells assessed as necrotic cells at 0.5 uM incubated for 24 hrs by AnnexinV-FITC/PE staining based flow cytometry (reference value: 0%); assay type: functional
Method in brief: as §2

TMD8 [20] = assay: Induction of apoptosis in human TMD8 cells assessed as viable cells at 1 uM incubated for 24 hrs by AnnexinV-FITC/PE staining based flow cytometry (reference value: 94.2%); assay type: functional; conditions: read-out: Activity
Method in brief: as §2

TMD8 [21] = assay: Induction of apoptosis in human TMD8 cells assessed as early apoptotic cells at 1 uM incubated for 24 hrs by AnnexinV-FITC/PE staining based flow cytometry (reference value: 4.35%); assay type: functional
Method in brief: as §2

TMD8 [22] = assay: Induction of apoptosis in human TMD8 cells assessed as late apoptotic cells at 1 uM incubated for 24 hrs by AnnexinV-FITC/PE staining based flow cytometry (reference value: 1.44%); assay type: functional
Method in brief: as §2

TMD8 [23] = assay: Induction of apoptosis in human TMD8 cells assessed as necrotic cells at 1 uM incubated for 24 hrs by AnnexinV-FITC/PE staining based flow cytometry (reference value: 0%); assay type: functional
Method in brief: as §2

SMILES | inhibition [1] [%] | inhibition [2] [%] | IC50 [3] [nM] | IC50 [4] [nM] | IC50 (TMD8 [5]) [nM] | IC50 (DOHH-2) [nM] | further results
O=C(c1ccc(-c2ccc3ncc(-c4ccc5ncccc5c4)n3c2)cc1)N1CCC(N2CCCCC2)CC1 | 62.8 | 2.41 | – | – | – | – | –
N[C@H]1CCCN(C(=O)c2ccc(-c3cn4c(-c5ccc6cnccc6c5)cnc4cn3)cc2)C1 | – | – | 27.3 | 19.4 | 2560 | 5190 | –
O=C(c1ccc(-c2ccc3ncc(-c4ccc5ncccc5c4)n3c2)cc1)N1CCOCC1 | 74.7 | 64 | 371 | 216 | – | – | –
O=C(c1ccc(-c2ccc3ncc(-c4ccc5cnccc5c4)n3c2)cc1)N1CCC(N2CCCCC2)CC1 | 92.9 | 74.7 | 2.4 | 1.5 | 4010 | 3820 | –
N[C@@H]1CCCN(C(=O)c2ccc(-c3cn4c(-c5ccc6cnccc6c5)cnc4cn3)cc2)C1 | – | – | 42 | 26.7 | 3100 | 3250 | –
O=C(c1ccc(-c2ccc3ncc(-c4ccc5ncccc5c4)n3c2)cc1)N1CCNCC1 | 73.5 | 49.9 | – | – | – | – | –
O=C(c1ccc(-c2ccc3ncc(-c4ccc5cnccc5c4)n3c2)cc1)N1CCOCC1 | 93.7 | 106 | 7 | 25.7 | – | – | –
NC1CCN(C(=O)c2ccc(-c3ccc4ncc(-c5ccc6cnccc6c5)n4n3)cc2)CC1 | – | – | 14.5 | 15.7 | 2080 | 541 | –
O=C(c1ccc(-c2ccc3ncc(-c4ccc5cnccc5c4)n3c2)cc1)N1CCNCC1 | 98.7 | 77.7 | 9.4 | 2.9 | 6640 | 8680 | –
N[C@H]1CCCN(C(=O)c2ccc(-c3ccc4ncc(-c5ccc6cnccc6c5)n4c3)cc2)C1 | – | – | 2.5 | 2.5 | 3460 | 6730 | –
N[C@@H]1CCCN(C(=O)c2ccc(-c3ccc4ncc(-c5ccc6cnccc6c5)n4c3)cc2)C1 | – | – | 7.7 | 8.9 | 2300 | 6280 | –
NC1CCN(C(=O)c2ccc(-c3cn4c(-c5ccc6cnccc6c5)cnc4cn3)cc2)CC1 | – | – | 32.1 | 18.5 | 7570 | 12000 | –
N#Cc1ccc(-c2cnc3ccc(-c4ccc(C(=O)N5CCOCC5)cc4)cn23)cc1 [TINODASERTIB] | – | – | – | – | 2140 | 1620 | –
O=C(c1ccc(-c2ccc3ncc(-c4cnc5ccccc5c4)n3c2)cc1)N1CCC(N2CCOCC2)CC1 | 40.6 | 18.7 | – | – | – | – | –
NC1CCN(C(=O)c2ccc(-c3ccc4ncc(-c5ccc6cnccc6c5)n4c3)cc2)CC1 | – | – | 5.2 | 16.8 | 2060 | 8300 | –
O=C(c1ccc(-c2ccc3ncc(-c4ccc5ncccc5c4)n3c2)cc1)N1CCC(N2CCOCC2)CC1 | 49.8 | 34.9 | – | – | – | – | –
N[C@H]1CCCN(C(=O)c2ccc(-c3ccc4ncc(-c5ccc6cnccc6c5)n4n3)cc2)C1 | 103 | 97.3 | 2.3 | 3.4 | 390 | 409 | Activity (TMD8 [6]): 9.42%; viability at 0.5 µM (TMD8 [7]): 44.6%; Activity (TMD8 [8]): 0%; Activity (TMD8 [9]): 19.8%; Activity (TMD8 [10]): 30%; inhibition [11]: 4.1%; inhibition [12]: 5.01%; inhibition [13]: 22.3%; inhibition [14]: 10.2%; inhibition [15]: 6.5%; inhibition [16]: 11.6%; viability at 0.25 µM (TMD8 [17]): 50.2%; Activity (TMD8 [18]): 45.9%; Activity (TMD8 [19]): 0.037%; viability at 1 µM (TMD8 [20]): 12.5%; Activity (TMD8 [21]): 9.3%; Activity (TMD8 [22]): 78.2%; Activity (TMD8 [23]): 0%
O=C(c1ccc(-c2ccc3ncc(-c4ccc5cnccc5c4)n3c2)cc1)N1CCC(N2CCOCC2)CC1 | 87.8 | 77.7 | 4 | 3.2 | 4260 | 7550 | –
O=C(c1ccc(-c2ccc3ncc(-c4cnc5ccccc5c4)n3c2)cc1)N1CCC(N2CCCCC2)CC1 | 71 | 48.8 | – | – | – | – | –
N[C@@H]1CCCN(C(=O)c2ccc(-c3ccc4ncc(-c5ccc6cnccc6c5)n4n3)cc2)C1 | – | – | 9.4 | 6.6 | 2420 | 400 | –
O=C(c1ccc(-c2ccc3ncc(-c4cnc5ccccc5c4)n3c2)cc1)N1CCOCC1 | 71 | 21 | 154 | 636 | – | – | –
O=C(c1ccc(-c2ccc3ncc(-c4cnc5ccccc5c4)n3c2)cc1)N1CCNCC1 | 70.7 | 68.1 | 67.6 | 51.2 | – | – | –
